# Source: ChEMBL document CHEMBL4732207, “Design, Synthesis and Structure-Activity Relationship Studies of Glycosylated Derivatives of Marine Natural Product Lamellarin D” (Eur J Med Chem, 2021)
# The source made the active and inactive calls. The calls are words filed in the database; no cut-off is given here.
# Experiments:
# A549 = assay: Cytotoxicity against human A549 cells assessed as reduction in cell viability incubated for 72 hrs by MTT assay; format: functional, cell-based; details: A549, 72 h
# Outline: (§1)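 Cells resuspended in DMEM plus 10% FBS and seeded at 5 000 cells/well. They were incubated overnight at 37 °C in 5% CO2, then exposed to serial dilutions for 72 h at 37 °C. Medium was replaced with fresh medium containing 0.5 mg/mL MTT for 4 h, formazan dissolved in DMSO, and A540 read. Proliferation = A540 treated/control ×100%. IC50 is the concentration inhibiting proliferation by 50%.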
# MDA-MB-231 [1] = assay: Cytotoxicity against human MDA-MB-231 cells assessed as reduction in cell viability incubated for 72 hrs by MTT assay; format: functional, cell-based; details: MDA-MB-231, 72 h; outline: as §1
# MDA-MB-231 [2] = assay: Induction of cell cycle arrest in human MDA-MB-231 cells assessed as increase in accumulation of G2/M phase incubated for 24 hrs by PI staining based flow cytometry analysis; format: functional; details: dose 10-50 nM
# Outline: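 MDA-MB-231 cells (5 × 10^5) seeded in six-well plates, cultured overnight at 37 °C, then treated at 10, 20 or 50 nM for 24 h. Lamellarin D was the positive control at 20 and 50 nM. Cells were trypsinized, washed twice in PBS and fixed in 70% ethanol overnight at −20 °C. After washing, cells were stained with propidium iodide. Phase distribution was read by flow cytometry.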
# HepG2 = assay: Cytotoxicity against human HepG2 cells assessed as reduction in cell viability incubated for 72 hrs by MTT assay; format: functional, cell-based; details: HepG2, 72 h; outline: as §1
# HGC-27 = assay: Cytotoxicity against human HGC-27 cells assessed as reduction in cell viability incubated for 72 hrs by MTT assay; format: functional, cell-based; details: HGC-27, 72 h; outline: as §1
# MDA-MB-231 [3] = assay: Induction of apoptosis in human MDA-MB-231 cells at 50 nM incubated for 24 hrs by annexin-V-FITC and PI staining based flow cytometry analysis; format: functional, cell-based
# HCT-116 = assay: Cytotoxicity against human HCT-116 cells assessed as reduction in cell viability incubated for 72 hrs by MTT assay; format: functional, cell-based; details: HCT-116, 72 h; outline: as §1
# [4] = Aqueous solubility of compound in deionized water by HPLC-HRMS analysis; format: physicochemical; details: buffer
# [5] = target: T1, DNA topoisomerase 1 (Homo sapiens) (UniProt P11387); assay: Inhibition of topoisomerase 1 (unknown origin) assessed as reduction in relaxation of supercoiled plasmid pBR322 DNA at 10 uM incubated for 30 mins by agarose gel electrophoresis
# T1 sequence (whole entry): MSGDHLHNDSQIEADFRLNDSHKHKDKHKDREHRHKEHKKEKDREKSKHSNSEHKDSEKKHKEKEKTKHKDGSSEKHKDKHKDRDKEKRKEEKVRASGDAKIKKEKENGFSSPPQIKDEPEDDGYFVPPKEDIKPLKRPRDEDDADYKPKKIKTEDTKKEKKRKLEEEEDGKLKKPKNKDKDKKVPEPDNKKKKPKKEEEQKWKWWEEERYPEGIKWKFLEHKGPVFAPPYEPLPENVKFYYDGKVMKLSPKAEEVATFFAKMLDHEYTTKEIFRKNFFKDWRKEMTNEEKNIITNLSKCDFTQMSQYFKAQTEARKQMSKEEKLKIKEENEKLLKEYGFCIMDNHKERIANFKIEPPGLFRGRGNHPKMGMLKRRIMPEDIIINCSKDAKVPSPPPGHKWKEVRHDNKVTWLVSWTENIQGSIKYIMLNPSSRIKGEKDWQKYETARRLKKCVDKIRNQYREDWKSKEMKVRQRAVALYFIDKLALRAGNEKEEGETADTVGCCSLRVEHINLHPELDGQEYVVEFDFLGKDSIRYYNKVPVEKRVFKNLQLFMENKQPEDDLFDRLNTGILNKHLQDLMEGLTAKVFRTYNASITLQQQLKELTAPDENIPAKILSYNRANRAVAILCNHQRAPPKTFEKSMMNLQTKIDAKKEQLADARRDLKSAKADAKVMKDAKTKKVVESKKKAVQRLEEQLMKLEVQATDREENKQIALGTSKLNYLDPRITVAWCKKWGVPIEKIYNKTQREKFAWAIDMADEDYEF
# Outline: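 Reaction mix held 10X Topo I buffer, supercoiled pBR322 (250 ng), Topo I (2 U) and compound at 10 µM, incubated 37 °C for 30 min. Stopped with 10% SDS, then proteinase K digestion for 30 min. Products run on 1% agarose without stain, post-stained with 4s Green for 50 min and imaged under UV. Read-out is loss of relaxation.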
structure (smiles),measurement,setting,value
COc1cc(-c2c3c4cc(OC)c(O[C@@H]5O[C@H](CO)[C@@H](O)[C@H](O)[C@H]5O)cc4oc(=O)c3n3ccc4cc(O)c(OC)cc4c23)ccc1O,IC50,A549,3 nM
same,IC50,MDA-MB-231 [1],34 nM
same,Activity,MDA-MB-231 [2],Dose-dependent effect
same,IC50,HepG2,15 nM
same,IC50,HGC-27,162 nM
same,Activity,MDA-MB-231 [3],Active
same,IC50,HCT-116,10 nM
same,solubility,[4],2 nM
COc1cc(-c2c3c4cc(OC)c(O[C@@H]5O[C@H](CO)[C@@H](O)[C@H](O)[C@H]5O)cc4oc(=O)c3n3ccc4cc(O[C@@H]5O[C@H](CO)[C@@H](O)[C@H](O)[C@H]5O)c(OC)cc4c23)ccc1O,IC50,A549,26 nM
same,IC50,MDA-MB-231 [1],36 nM
same,IC50,HepG2,118 nM
same,IC50,HGC-27,74 nM
same,IC50,HCT-116,40 nM
same,solubility,[4],182.31 nM
COc1cc(-c2c3c4cc(OC)c(O)cc4oc(=O)c3n3ccc4cc(O[C@@H]5O[C@H](CO)[C@@H](O)[C@H](O)[C@H]5O)c(OC)cc4c23)ccc1O,IC50,A549,47 nM
same,IC50,MDA-MB-231 [1],32 nM
same,IC50,HepG2,24 nM
same,IC50,HGC-27,114 nM
same,IC50,HCT-116,14 nM
same,solubility,[4],257.78 nM
COc1cc(-c2c3c4cc(OC)c(O[C@H]5O[C@H](CO)[C@@H](O)[C@H](O)[C@@H]5O)cc4oc(=O)c3n3ccc4cc(O)c(OC)cc4c23)ccc1O,IC50,A549,374 nM
same,IC50,MDA-MB-231 [1],316 nM
same,IC50,HepG2,570 nM
same,IC50,HGC-27,137 nM
same,IC50,HCT-116,206 nM
same,solubility,[4],0.37 nM
COc1cc2c(cc1O)oc(=O)c1c2c(-c2ccc(O[C@@H]3O[C@H](CO)[C@@H](O)[C@H]3O)c(OC)c2)c2c3cc(OC)c(O)cc3ccn21,IC50,A549,659 nM
same,IC50,MDA-MB-231 [1],2110 nM
same,IC50,HepG2,332 nM
same,IC50,HGC-27,224 nM
same,IC50,HCT-116,614 nM
COc1cc2c(cc1O)oc(=O)c1c2c(-c2ccc(O[C@@H]3O[C@H](CO)[C@@H](O)[C@H](O)[C@H]3O)c(OC)c2)c2c3cc(OC)c(O)cc3ccn21,IC50,A549,> 50000 nM
same,inhibition,[5],Active
same,IC50,MDA-MB-231 [1],> 50000 nM
same,IC50,HepG2,42900 nM
same,IC50,HGC-27,> 50000 nM
same,IC50,HCT-116,26200 nM
same,solubility,[4],0.41 nM
COc1cc(-c2c3c4cc(OC)c(O[C@@H]5O[C@H](CO)[C@H](O)[C@H](O)[C@H]5O)cc4oc(=O)c3n3ccc4cc(O)c(OC)cc4c23)ccc1O,IC50,A549,20 nM
same,IC50,MDA-MB-231 [1],25 nM
same,IC50,HepG2,58 nM
same,IC50,HGC-27,90 nM
same,IC50,HCT-116,18 nM
same,solubility,[4],0.12 nM
COc1cc2c(cc1O)oc(=O)c1c2c(-c2ccc(O[C@@H]3O[C@H](CO)[C@H](O)[C@H](O)[C@H]3O)c(OC)c2)c2c3cc(OC)c(O)cc3ccn21,IC50,A549,> 50000 nM
same,inhibition,[5],Active
same,IC50,MDA-MB-231 [1],> 50000 nM
same,IC50,HepG2,> 50000 nM
same,IC50,HGC-27,16600 nM
same,IC50,HCT-116,13700 nM
same,solubility,[4],0.49 nM
COc1cc2c(ccn3c2c(-c2ccc(O[C@@H]4O[C@H](CO)[C@@H](O)[C@H](O)[C@H]4O)c(OC)c2)c2c4cc(OC)c(O[C@@H]5O[C@H](CO)[C@@H](O)[C@H](O)[C@H]5O)cc4oc(=O)c23)cc1O,IC50,A549,16400 nM
same,inhibition,[5],Active
same,IC50,MDA-MB-231 [1],7370 nM
same,IC50,HepG2,28800 nM
same,IC50,HGC-27,7220 nM
same,IC50,HCT-116,6770 nM
same,solubility,[4],257.55 nM
COc1cc2c(cc1O)oc(=O)c1c2c(-c2ccc(O[C@H]3O[C@H](CO)[C@@H](O)[C@H](O)[C@@H]3O)c(OC)c2)c2c3cc(OC)c(O)cc3ccn21,IC50,A549,> 50000 nM
same,inhibition,[5],Active
same,IC50,MDA-MB-231 [1],> 50000 nM
same,IC50,HepG2,> 50000 nM
same,IC50,HGC-27,31300 nM
same,IC50,HCT-116,> 50000 nM
same,solubility,[4],0.14 nM
COc1cc(-c2c3c4cc(OC)c(O)cc4oc(=O)c3n3ccc4cc(O[C@@H]5O[C@H](CO)[C@H](O)[C@H](O)[C@H]5O)c(OC)cc4c23)ccc1O,IC50,A549,13 nM
same,IC50,MDA-MB-231 [1],18 nM
same,IC50,HepG2,48 nM
same,IC50,HGC-27,114 nM
same,IC50,HCT-116,37 nM
same,solubility,[4],235.82 nM
COc1cc(-c2c3c4cc(OC)c(O[C@@H]5O[C@H](CO)[C@@H](O)[C@H]5O)cc4oc(=O)c3n3ccc4cc(O)c(OC)cc4c23)ccc1O,IC50,A549,2860 nM
same,IC50,MDA-MB-231 [1],2690 nM
same,IC50,HepG2,627 nM
same,IC50,HGC-27,862 nM
same,IC50,HCT-116,1160 nM
COc1cc(-c2c3c4cc(OC)c(O)cc4oc(=O)c3n3ccc4cc(O[C@H]5O[C@H](CO)[C@@H](O)[C@H](O)[C@@H]5O)c(OC)cc4c23)ccc1O,IC50,A549,3240 nM
same,IC50,MDA-MB-231 [1],1990 nM
same,IC50,HepG2,3880 nM
same,IC50,HGC-27,219 nM
same,IC50,HCT-116,1420 nM
same,solubility,[4],0.23 nM
COc1cc(-c2c3c4cc(OC)c(O)cc4oc(=O)c3n3ccc4cc(O[C@@H]5O[C@H](CO)[C@@H](O)[C@H]5O)c(OC)cc4c23)ccc1O,IC50,A549,4120 nM
same,IC50,MDA-MB-231 [1],5080 nM
same,IC50,HepG2,937 nM
same,IC50,HGC-27,1240 nM
same,IC50,HCT-116,1280 nM
COc1cc(-c2c3c4cc(OC)c(O)cc4oc(=O)c3n3ccc4cc(O)c(OC)cc4c23)ccc1O [LAMELLARIN D],IC50,A549,4 nM
same,inhibition,[5],Active
same,IC50,MDA-MB-231 [1],31 nM
same,Activity,MDA-MB-231 [2],Dose-dependent effect
same,IC50,HepG2,88 nM
same,IC50,HGC-27,236 nM
same,IC50,HCT-116,25 nM
same,solubility,[4],0.56 nM
COc1cc2c(cc1O)oc(=O)c1c2c(-c2ccc(O[C@@H]3O[C@H](CO)[C@@H](O)[C@H](O)[C@H]3O)c(OC)c2)c2c3cc(OC)c(O[C@@H]4O[C@H](CO)[C@@H](O)[C@H](O)[C@H]4O)cc3ccn21,IC50,A549,13700 nM
same,inhibition,[5],Active
same,IC50,MDA-MB-231 [1],13300 nM
same,IC50,HepG2,40100 nM
same,IC50,HGC-27,27100 nM
same,IC50,HCT-116,5280 nM
same,solubility,[4],96.75 nM
